Laboratory results from ChEMBL document CHEMBL2163314, “Potent aminocyclitol glucocerebrosidase inhibitors are subnanomolar pharmacological chaperones for treating gaucher disease” (J Med Chem, 2012).

Legend:
[1] = Agonist activity at glucosylceramidase […] mutant in lymphoblast obtained from Gaucher disease patient using 4-methylumbelliferyl-beta-D-glucopyranoside as substrate preincubated at 1 uM for 3 days measured 2 hrs post substrate addition by fluorescence assay relative to untreated control; format: functional, Homo sapiens
In short: (§1)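 Homozygous L444P GD type 2 patient-derived lymphoblasts (GM08752) in RPMI-1640 with 15% FBS, seeded at 2 × 10^5 cells/well and exposed to compound for 3 days. Cells were washed with PBS and sonicated in water. Homogenate was assayed with 6 mM 4-methylumbelliferyl-β-D-glucopyranoside in 0.1 M citrate phosphate, pH 5.2, with 0.25% taurocholate and 0.1% Triton X-100, for 2 h at 37 °C. Fluorescence read at 355/460 nm, normalized to untreated cells, triplicate.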

[2] = Agonist activity at glucosylceramidase […] mutant in lymphoblast obtained from Gaucher disease patient using 4-methylumbelliferyl-beta-D-glucopyranoside as substrate preincubated at 50 nM for 3 days measured 2 hrs post substrate addition by fluorescence assay relative to untreated control; format: functional, Homo sapiens; in short: as §1

Row | Structure (SMILES) | fold change (FC) [1] | fold change (FC) [2]
1 | CCCCCCCCCN[C@H]1[C@H](O)[C@@H](O)[C@H](O)[C@@H](O)[C@@H]1OC.Cl | 1.5 | –
2 | CCCCCCCCCN[C@H]1[C@H](O)[C@@H](O)[C@H](O)[C@@H](O)[C@H]1OC.Cl | – | 1.4
